Source: the M2OR odorant receptor database

Biological target: T1, OR10J5 (Homo sapiens) (UniProt Q8NHC4)
T1 sequence (whole entry): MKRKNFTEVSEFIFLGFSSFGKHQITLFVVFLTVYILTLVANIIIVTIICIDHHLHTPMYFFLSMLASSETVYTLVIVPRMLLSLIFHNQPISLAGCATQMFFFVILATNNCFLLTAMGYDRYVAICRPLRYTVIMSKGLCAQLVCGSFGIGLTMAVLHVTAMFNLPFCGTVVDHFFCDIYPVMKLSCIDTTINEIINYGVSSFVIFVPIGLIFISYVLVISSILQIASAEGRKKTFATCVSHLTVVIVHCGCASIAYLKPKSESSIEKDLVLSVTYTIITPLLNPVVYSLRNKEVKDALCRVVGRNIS
Conditions: stereoisomer not certain
Procedure, shortened: (§1)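 Each receptor–molecule pair is labelled responsive or non-responsive (inactive) according to whether the original authors judged the measured signal statistically different from baseline. The data were taken from the main text and supplementary material of published papers and checked for typos and inconsistencies. Assay methods differed by source, with transient luciferase assays in mammalian cell lines being common.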

Odorant receptor agonist call, inactive:
c1ccccc1
O=C1Cc2ccccc2O1
CCCCCCC(C)=O
CC(=O)Oc1ccccc1
CCCCC(C)=O
CCCCOC(=O)C(C)OC(=O)CCC (centres undefined)
CCCCCCCC(=O)[O-].[H+]
O=C1CCOc2ccccc21
CCCCCCCC(C)=O
O=c1ccc2ccccc2o1
CCCCCCCCCCO
C=CCOC(=O)CCCCCC
CCCCCCCCCS
CCCC(C)=O
CCC(C(=O)O)c1ccccc1 (centres undefined)
CCCCOC=O
CCC(=O)C(=O)CC
O=C(c1ccccc1)c1ccccc1
CCC(=O)O
CCCCCCCCCC(=O)[O-].[H+]
CCCCCCCCS
CCCCCOC(=O)CCCCC
CCCCCO
CCCCCCCCC(=O)O
CCOC(=O)C(C)C
CC12CCC(CC1=O)C2(C)C (centres undefined)
C=C(C)C1CCC(C)C(=O)C1 (centres undefined)
CC(C)=CCCC(C)=CCO
COc1cc(C(=O)O)ccc1O

Biological target: T2, OR10S1 (Homo sapiens) (UniProt Q8NGN2)
T2 sequence (whole entry): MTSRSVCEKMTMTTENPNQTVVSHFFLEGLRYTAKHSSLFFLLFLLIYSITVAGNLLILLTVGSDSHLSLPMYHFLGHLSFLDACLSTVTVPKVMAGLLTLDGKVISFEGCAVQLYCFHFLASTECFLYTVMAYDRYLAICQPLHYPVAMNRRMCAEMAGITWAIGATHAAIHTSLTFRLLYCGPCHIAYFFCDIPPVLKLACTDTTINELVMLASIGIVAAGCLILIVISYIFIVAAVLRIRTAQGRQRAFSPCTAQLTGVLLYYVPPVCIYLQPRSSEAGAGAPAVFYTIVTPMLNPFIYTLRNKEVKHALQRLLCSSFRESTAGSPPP
Conditions: stereoisomer not certain
Procedure, shortened: as §1

Odorant receptor agonist call, active:
CC(C)=CCCC(C)=CCO

Odorant receptor agonist call, inactive:
O=c1ccc2ccccc2o1
CCCCCCCCCCCCCC(=O)O
CCC(=O)O
CCCCCCCCCCCCCC(=O)OC
